Compound activity: PubChem BioAssay, several laboratories
The list is not random: actives were taken first. Their share in the collection is about 2.8%.
Wee1 degr inh: human Wee1 degradation inhibition, primary screen; P30291; HeLa Luc-Wee1K328M stability, luciferase luminescence; 100% = proteasome inhibitor MG132 effect; reporter increase, % at 5 µM; 1.2% of 220,000 active; AID 1321;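 active means activation above the mean of all tested compounds plus 3 SD, set per screening run, cut at about 8.8% in these data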;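 further: cells exposed to compound for 20 h before luminescence read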
Target sequence (P30291 whole entry K328M): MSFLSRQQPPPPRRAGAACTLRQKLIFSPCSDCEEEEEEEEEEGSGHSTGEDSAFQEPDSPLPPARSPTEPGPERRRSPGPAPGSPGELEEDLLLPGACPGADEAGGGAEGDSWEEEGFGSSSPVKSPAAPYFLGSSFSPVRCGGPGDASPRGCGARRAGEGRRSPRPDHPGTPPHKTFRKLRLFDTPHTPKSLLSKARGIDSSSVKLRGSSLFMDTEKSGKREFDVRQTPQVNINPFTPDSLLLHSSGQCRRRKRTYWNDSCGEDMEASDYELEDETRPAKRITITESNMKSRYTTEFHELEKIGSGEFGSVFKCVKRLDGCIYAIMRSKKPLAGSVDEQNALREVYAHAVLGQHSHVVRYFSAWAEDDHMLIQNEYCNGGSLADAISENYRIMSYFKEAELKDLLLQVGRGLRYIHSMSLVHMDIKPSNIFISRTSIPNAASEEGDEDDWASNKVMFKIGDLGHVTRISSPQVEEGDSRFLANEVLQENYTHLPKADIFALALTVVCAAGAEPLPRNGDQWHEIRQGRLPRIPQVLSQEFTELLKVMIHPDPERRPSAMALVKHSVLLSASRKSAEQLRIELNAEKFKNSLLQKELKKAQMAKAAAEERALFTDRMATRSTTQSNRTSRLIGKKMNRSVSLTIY
p47phox inh: p47phox (human) inhibition | p47phox/p22phox peptide binding, fluorescence polarization, 2 h | inhibition, % at 24.7 µM | 0.53% of 220,000 active | AID 1274
RBBP9 inh: blocks human serine hydrolase RBBP9; O75884; recombinant RBBP9, FP-Rh probe fluorescence polarization; inhibition, % at 7.94 µM; 0.2% of 220,000 active;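 active means inhibition above the campaign mean of all tested compounds plus 3 SD, cut at about 14% in these data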
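Test system: recombinant human RBBP9; Timing: 30 min then 45 min, 25 °C; Detection: fluorescence polarization; Control set: RBBP9 with DMSO as uninhibited control, no-protein wells as full inhibition; Compound dosing: one concentration, 7.94 µM nominal, 0.794% DMSO; Probe or stimulus: FP-Rh activity-based probe, 375 nM before mixing.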
14-3-3 Bad PPI: disrupts binding of bovine 14-3-3 zeta to phospho-Bad peptide | inhibition, % at 21.7 µM | 0.71% of 220,000 active | TR-FRET 14-3-3zeta/Dy647-pBad peptide displacement, 1 h;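 active means inhibition above about 70%, limit read from the data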
eIF4E-4G inh: blocks eIF4E binding to eIF4G; P63073+Q04637; TR-FRET eIF4E-eIF4GI(517-606) binding, 2 h; inhibition, % at 21.7 µM; 0.37% of 220,000 active; AID 782
A number is an active result; n = inactive; x = no result given; [ ] = dose if it differs, or a comment.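 How the source made its calls, unless noted: active means inhibition above about 30% (limit read from the data); inactive means the rest.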

SMILES | Wee1 degr inh | p47phox inh | RBBP9 inh | 14-3-3 Bad PPI | eIF4E-4G inh
Cc1[nH]c2ccccc2c1/C=N/NC(=S)NC(C)C | n | n | n | n | n
CCS(=O)(=O)N1CCC(C(=O)O)CC1 | n | n | n | n | n
COc1ccc2nc3oc(C(=O)Nc4ccc(OC)c(OC)c4)cc3cc2c1 | 8.9 | n | n | n | n
CCn1c(SCC(=O)O)nc2ccccc21 | n | n | n | n | n
Cc1c(N)c(C(C)(C)C)cc(C(C)(C)C)c1[N+](=O)[O-] | n | n | n | n | n
Clc1ccc(SCCn2cncn2)cc1 | n | n | n | 73 | n
O=C(COC(=O)c1ccc2c(c1)C(=O)N(c1cccc3ncccc13)C2=O)c1ccc(Cl)cc1 | n | 56 | n | 75 | n
O=C(COc1ccccc1)NNC1=NS(=O)(=O)c2ccccc21 | n | n | n | n | n
Cc1ccc(NC(=O)CN2C(=O)NC3(CCCc4ccccc43)C2=O)cc1S(=O)(=O)N1CCOCC1 (stereo unspecified) | n | 40 | n | n | n
O=C1Nc2ccc(Cl)cc2C12Nc1ccccc1-c1nnc(SCc3ccccc3F)nc1O2 (stereo unspecified) | n | n | n | n | n
O=C(NCCCN1CCCCCC1)C1CC(=O)N(CCc2ccccc2)C1 (stereo unspecified) | n | 55 | n | n | n
O=C(COC(=O)CNS(=O)(=O)/C=C/c1ccccc1)Nc1cccc2ccccc12 | n | n | n | n | n
COc1ccc(C(CCNC(C)c2ccccc2)C(C)C)cc1 (stereo unspecified) | n | 42.2 | n | n | n
COc1ccc(S(=O)(=O)N(C)CC(=O)NCCC2=CCCCC2)cc1C | n | n | n | n | n
COc1ccc(/C=N/n2cnc3c([nH]c4ccc(Br)cc43)c2=O)cc1CN1CCOCC1 | n | n | n | n | 41[fluorescence artefact?]
Cc1ccccc1C(=O)Nc1ccc2c(C#N)c3nc4ccccc4nc3n2c1 | n | 34 | n | 89[fluorescence artefact?] | n
O=C(Nc1ccc(-c2csc(Nc3ccccc3)n2)cc1)c1cc([N+](=O)[O-])cc(C(F)(F)F)c1 | x | 35 | x | n | n
CCOC(=O)c1nc(NCc2cccc(OC)c2)c2ccccc2n1 | n | n | n | n | n
Cc1cc(C)n2c(SCC(=O)NC3CCCCC3)nnc2n1 | n | n | n | n | n
Cc1ccc(Cc2nc(-c3ccncc3)no2)cc1 | 9.7 | n | n | n | n
CCOC(=O)C1CCN(C(=O)c2ccc(CNS(=O)(=O)c3ccc(C)cc3)cc2)CC1 | n | 33 | n | n | n
O=C1c2oc3ccccc3c(=O)c2C(c2ccc(O)cc2)N1c1nccs1 (stereo unspecified) | n | n | n | n | n
Clc1ccc(Cc2ccc(SCc3ccccc3)nn2)c(Cl)c1 | n | n | n | 72 | n
COC(=O)c1sc(S(=O)(=O)N2CCC(C(=O)O)CC2)c(C(=O)OC)c1C | n | n | n | n | n
Cc1oc(-c2ccc(Cl)cc2)cc1C(=O)/C(C#N)=C/Nc1cccc(OC(F)(F)F)c1 | n | n | n | n | n
SMILES | Wee1 degr inh | p47phox inh | RBBP9 inh | 14-3-3 Bad PPI | eIF4E-4G inh
CCN1CCN(c2c(/C=C3\SC(=S)N(Cc4ccco4)C3=O)c(C)c(C#N)c(=O)n2C)CC1 | n | n | n | n | n
NC(=O)CCn1c(=O)oc2ccccc21 | n | 68 | n | n | n
Cc1ccc(S(=O)(=O)N2CCN(C3CC(=O)N(CCc4ccccc4)C3=O)CC2)cc1C (stereo unspecified) | 9.9 | n | n | n | n
CC(Cc1ccccc1)NC(=O)c1cc([N+](=O)[O-])ccc1Cl (stereo unspecified) | n | n | n | n | n
Cn1cccc1/C=C1\SC(=S)N(NC(=O)c2ccc(F)cc2)C1=O | n | n | n | n | n
COc1ccccc1N(C)S(=O)(=O)c1ccc(C(=O)OCC(=O)Nc2ccccc2F)cc1 | 11 | n | n | n | n
O=[N+]([O-])c1ccc(C2=Nn3cnnc3SC2)cc1 | n | n | n | n | 62
Cc1cc(C)c2c3c(sc2n1)C(=O)N(c1ccccc1C)CC(=O)N3 | 9.5 | n | n | n | n
CCOc1ccccc1N(C(=O)Nc1ccc(Cl)cc1)C1=NCCS1 | n | n | n | n | n
Cc1cccc(NCN2C(=O)c3ccccc3C2=O)c1 | n | n | n | n | n
O=C(CSc1nc2ccccc2n1CCc1ccccc1)c1ccc(O)c(O)c1 | n | n | n | 94 | 62
O=C(Cc1ccccc1)NCC1CCCO1 (stereo unspecified) | 10.2 | n | n | n | n
COc1cc(/C=C2/C(=O)N(c3ccc([N+](=O)[O-])cc3)N=C2N2CCOCC2)ccc1O | 8.9 | n | n | n | n
COc1ccc(CCn2c(C)cc(C(=O)CCl)c2C)cc1OC | n | n | n | n | n
COc1ccc(-c2nc(CC(=O)O)cs2)cc1OC | 23 | n | n | 81 | n
COc1cc(/C=C/C(=O)NC(C)CCc2ccccc2)cc(OC)c1OC (stereo unspecified) | 11 | n | n | n | n
COc1cc(/C=N/N=C/c2cc(OC)c(O)c(OC)c2)cc(OC)c1O | n | n | n | n | n
O=C(COc1ccccc1)NC(=S)Nc1ccc2c(c1)Cc1ccccc1-2 | n | n | n | n | n
Cc1ccc(S(=O)(=O)NCC(=O)N(CC(=O)NCC2CCCO2)C2CCCC2)cc1 (stereo unspecified) | n | n | n | n | 91[fluorescence artefact?]
COc1cc(CO)c(Br)cc1OCC(N)=O | n | n | n | 82 | n
O=S(=O)(/N=C(/Nc1ccccn1)c1ccc(Cl)cc1)c1ccc(Cl)cc1 | n | n | n | n | n
Nc1ccc(C(=O)Nc2nc3ccccc3s2)cc1 | 8.9 | n | n | n | n
O=C(N/N=C/c1ccccn1)NC12CC3CC(CC(C3)C1)C2 | 10.0 | n | n | n | n
CNC(=S)Nc1ccc(OCc2ccccc2)cc1 | n | n | n | n | n
CCOc1ccc(NC(=O)C(c2ccccn2)N(C(=O)CCl)c2ccc(OCC)cc2)cc1 (stereo unspecified) | n | n | n | n | n
SMILES | Wee1 degr inh | p47phox inh | RBBP9 inh | 14-3-3 Bad PPI | eIF4E-4G inh
O=C(C1CCCN(S(=O)(=O)Cc2ccccc2)C1)N1CCc2ccccc21 (stereo unspecified) | n | n | n | n | n
C/C(=N/NS(=O)(=O)c1ccc(Cl)cc1)c1cccc(NC(=O)c2ccc(Cl)cc2Cl)c1 | n | 31 | n | n | n
CCC(C(=O)OCC(=O)NC(=O)NC(C)(C)C)c1ccccc1 (stereo unspecified) | n | n | n | n | n
CC1=Nc2cccc3cccc(c23)N1 | n | 158 | n | n | n
Cc1cccc(N2C(=O)c3cccc(Oc4ccc(Cl)cc4)c3C2=O)c1 | n | n | n | n | n
COc1ccc(S(=O)(=O)O/N=C2\CCCc3ccccc32)cc1 | n | 42 | n | n | n
O=C(CSc1nc2sc3c(c2c(=O)[nH]1)CCC3)NCCO | n | n | n | n | n
O=C(O)c1cc2c(s1)-c1ccccc1CC2 | n | n | n | n | n
O=C(Nc1ccc(Br)cc1)c1ccccc1CC[N+](=O)[O-] | n | n | n | n | n
C=CCn1c(-c2ccoc2)n[nH]c1=S | n | n | n | n | 65
Cc1ccc(-n2c(-c3ccccc3)c[n+]3c2CCC3)cc1 | n | n | n | n | n
CCOC(=O)C1ON2CCCCC2C1(O)C(F)(F)F (stereo unspecified) | n | n | n | n | n
